From ChEMBL document CHEMBL2412965, “Macrocyclic biphenyl tetraoxazoles: synthesis, evaluation as G-quadruplex stabilizers and cytotoxic activity” (Bioorg Med Chem, 2013)

Key:
[1] = Cytotoxicity against human KBH5.0 cells overexpressing BCRP after 4 days by MTT assay; assay type: functional, cell-based; details: KBH5.0 cell, 96 h
Procedure, shortened: (§1)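 Cells were grown in suspension in RPMI with 10% heat-inactivated FBS, 2 mM L-glutamine, penicillin and streptomycin at 37 °C, 5% CO2. Drug exposure was continuous for 4 days across a concentration range, with a drug-free control. IC50 came from at least two experiments in six replicate wells.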

Salmonidae [2] = assay: Binding affinity to salmon testes duplex DNA assessed as thermal transition temperature at 15 uM preincubated for 5 mins at 90 degC followed by cooling at room temperature measured after 4 hrs by UV spectrophotometric analysis in presence of 150 mM K+ (reference value: 86.1 degC)
Procedure, shortened: (§2)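 Salmon testes duplex DNA melting with ligand at 15 μM in 1 cm quartz cells. Buffer was 10 mM potassium phosphate, pH 7.5, with KCl added to give 50 mM K+ (32 mM KCl) or 150 mM K+ (132 mM KCl). Absorbance was read at 260 nm, temperature raised in 0.5 °C increments with 1 min equilibration and 5 s averaging. Ttran was taken from the first-derivative maximum.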

Salmonidae [3] = assay: Binding affinity to salmon testes duplex DNA assessed as thermal transition temperature at 15 uM preincubated for 5 mins at 90 degC followed by cooling at room temperature measured after 4 hrs by UV spectrophotometric analysis in presence of 50 mM K+ (reference value: 78.2 degC); procedure, shortened: as §2
[4] = Cytotoxicity against human KBV1 cells overexpressing MDR1 after 4 days by MTT assay; assay type: functional, cell-based; details: KB-V1, 96 h; procedure, shortened: as §1
[5] = Cytotoxicity against human RPMI8402 cells after 4 days by MTT assay; assay type: functional, cell-based; details: RPMI 8402, 96 h
[6] = Cytotoxicity against wild type human KB-3-1 cells after 4 days by MTT assay; assay type: functional, cell-based; details: KB 3-1, 96 h; procedure, shortened: as §1
Homo sapiens [7] = species on record: Homo sapiens; assay: Binding affinity to human d(TTAGGG)4 assessed as thermal transition temperature at 20 uM preincubated for 5 mins at 90 degC followed by cooling at room temperature measured after 4 hrs by UV spectrophotometric analysis in presence of 150 mM K+ (reference value: 63.1 degC)
Procedure, shortened: (§3)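 UV melting of human telomeric d(TTAGGG)4 at 5 μM strand (120 μM nucleotide), with ligand at 20 μM. Before use, DNA was heated 5 min at 90 °C and cooled slowly to room temperature over 4 h. Buffer was 10 mM potassium phosphate, pH 7.5, with KCl added to give 50 mM K+ (32 mM KCl) or 150 mM K+ (132 mM KCl). Absorbance was read at 295 nm in 0.5 °C steps with 1 min equilibration. Ttran was taken from the first-derivative minimum.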

Homo sapiens [8] = species on record: Homo sapiens; assay: Binding affinity to human d(TTAGGG)4 assessed as thermal transition temperature at 20 uM preincubated for 5 mins at 90 degC followed by cooling at room temperature measured after 4 hrs by UV spectrophotometric analysis in presence of 50 mM K+ (reference value: 55.3 degC); procedure, shortened: as §3
MDA-MB-435 = assay: Antitumor activity against human MDA-MB-435 cells xenografted in athymic nude NCr mouse assessed as tumor growth inhibition at 14 to 31 mg/kg, ip administered 3 times per week for 3 weeks followed by 42 mg/kg, ip dose for 3 times per week for last 10 days measured 2 times per week during compound administration relative to control; assay type: functional
Mus musculus = assay: Toxicity in athymic nude NCr mouse xenografted with human MDA-MB-435 cells administered as ip for 3 times per week for 4 weeks measured 2 times per week during compound administration; assay type: organism-based; details: in vivo, 672 h

| Structure (SMILES) | IC50 [1] | T (Salmonidae [2]) | T (Salmonidae [3]) | IC50 [4] | IC50 [5] | IC50 [6] | T (Homo sapiens [7]) | T (Homo sapiens [8]) | T/C (MDA-MB-435) | Activity (Mus musculus) |
| --- | --- | --- | --- | --- | --- | --- | --- | --- | --- | --- |
| O=C1CNC(=O)c2coc(n2)-c2coc(n2)-c2cccc(c2)-c2cccc(c2)-c2nc(co2)-c2nc(co2)CN1 | > 10 µM | 86.7 °C | 78.2 °C | > 10 µM | 2.5 µM | 2.3 µM | 67.3 °C | 60.1 °C |  |  |
| CC(C)(C)OC(=O)NCC[C@@H]1NC(=O)c2coc(n2)-c2coc(n2)-c2cccc(c2)-c2cccc(c2)-c2nc(co2)-c2nc(co2)CNC1=O | 6 µM | 86.5 °C | 78.3 °C | > 10 µM | 3.5 µM | > 10 µM | 64.2 °C | 57.7 °C |  |  |
| CC(C)[C@@H]1NC(=O)c2coc(n2)-c2coc(n2)-c2cccc(c2)-c2cccc(c2)-c2nc(co2)-c2nc(co2)CNC1=O | 10 µM | 86.2 °C | 78.2 °C | 6.5 µM |  | 5 µM | 67.2 °C | 61.7 °C |  |  |
| CC(C)[C@@H]1NC(=O)c2coc(n2)-c2coc(n2)-c2coc(n2)C/C=C/c2coc(n2)-c2coc(n2)-c2coc1n2 | 0.04 µM | 86.2 °C | 78.2 °C | 3.3 µM | 0.03 µM |  | 93.2 °C | 92.2 °C |  |  |
| O=C1N[C@@H](Cc2ccccc2)C(=O)NCc2coc(n2)-c2coc(n2)-c2cccc(c2)-c2cccc(c2)-c2nc(co2)-c2nc1co2 | > 10 µM | 85.7 °C | 77.2 °C | > 10 µM | > 10 µM | > 10 µM | 64.7 °C | 58.1 °C |  |  |
| NCC[C@@H]1NC(=O)c2coc(n2)-c2coc(n2)-c2cccc(c2)-c2cccc(c2)-c2nc(co2)-c2nc(co2)CNC1=O | > 10 µM | 87.1 °C | 81.1 °C | > 10 µM | 7 µM | 4 µM | 77.7 °C | 68.2 °C |  |  |
| CC(C)[C@@H]1NC(=O)c2coc(n2)-c2coc(n2)-c2coc(n2)[C@H](CCN(C)C)NC(=O)c2coc(n2)-c2coc(n2)-c2coc1n2 | 0.03 µM | 86.7 °C | 78.2 °C | 5 µM | 0.07 µM |  | 92.2 °C | 92.7 °C | 21.6% | <= 45 mg kg-1 |
| CC(C)[C@@H]1NC(=O)c2coc(n2)-c2coc(n2)-c2coc(n2)[C@H](C(C)C)NC(=O)c2coc(n2)-c2coc(n2)-c2coc1n2 [HEXAOXAZOLE DIVALINE] | 0.5 µM |  |  | > 10 µM | 0.41 µM | 0.3 µM |  |  |  |  |
| CN(C)CCc1cc2cc(c1)CNC(=O)c1coc(n1)-c1coc(n1)-c1cccc(n1)-c1nc(co1)-c1nc(co1)C(=O)NC2 | > 10 µM | 86.8 °C | 78.7 °C | > 10 µM | 0.18 µM | 0.04 µM | 91.2 °C | 91.2 °C |  |  |
| CN(C)CC[C@@H]1NC(=O)c2coc(n2)-c2coc(n2)-c2cccc(c2)-c2cccc(c2)-c2nc(co2)-c2nc(co2)CNC1=O | > 10 µM | 86.7 °C | 79.1 °C | > 10 µM | 6.5 µM | 3.5 µM | 73.7 °C | 63.7 °C |  |  |
